Compound activity from PubChem BioAssay.
An excerpt weighted towards active compounds, which were near 3.5% of everything screened.
MrgX1 antag = antagonists of human MrgX1 receptor. B-score at 10 µM. 310,000 compounds, 1.3% hits. MRGX1-HEK293 calcium flux, Fluo-4, BAM8-22 antagonism; hits give low values;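 active means calcium-response B-score plate-corrected more than 3 library SD below zero, starting fluorescence within 5 deviations, no agonist response on first addition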;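 further: peak minus trough fluorescence over baseline after final BAM8-22 challenge near maximal dose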
Target sequence (Q96LB2 whole entry, looked up): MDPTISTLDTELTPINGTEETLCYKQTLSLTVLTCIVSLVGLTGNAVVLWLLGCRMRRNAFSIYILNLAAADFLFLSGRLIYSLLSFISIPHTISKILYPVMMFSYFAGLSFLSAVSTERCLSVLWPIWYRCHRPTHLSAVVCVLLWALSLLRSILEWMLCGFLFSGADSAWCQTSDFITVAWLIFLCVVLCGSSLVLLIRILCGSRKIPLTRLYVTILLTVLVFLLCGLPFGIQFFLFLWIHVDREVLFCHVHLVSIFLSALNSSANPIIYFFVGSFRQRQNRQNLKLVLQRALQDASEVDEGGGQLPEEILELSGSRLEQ
MrgX1 agonist = human MrgX1 receptor agonism, primary screen; 310,000 compounds, 0.44% hits; B-score at 10 µM; Q96LB2; MrgX1-HEK293 cells, Fluo-4 calcium fluorescence, agonist mode; hits give high values; AID 588627;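 active means calcium response B-score plate-corrected fluorescence ratio at least 3 library SD, with starting fluorescence B-score inside 5 SD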
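Material – MrgX1-expressing HEK293 cells · Input – 15,000 cells seeded per well · Dosing – compound as first of three additions · Times – overnight seeding, then 1 h dark dye loading · Measured by – kinetic Fluo-4 NW fluorescence of intracellular calcium · Read-out – B-scored fluorescence response ratio · Benchmarks – positive and negative control wells on each plate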
RGS4 inh = human RGS4 inhibition. HEK293 M3R/RGS4 inducible, Fluo-4 calcium flux; hits give high values; triggered by carbachol at its EC20. B-score at 10 µM. 310,000 compounds, 0.45% hits. AID 463165. P49798;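 active means B-score, a plate-corrected calcium signal, over three deviations above library mean, with baseline fluorescence within five deviations of library mean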;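 further: RGS4 expression induced by doxycycline in cells with stable M3 receptor; B-score is computed from the integrated fluorescence ratio over baseline after carbachol; higher B-score means a larger calcium signal and so more RGS4 inhibition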
Target sequence (P49798 whole entry, looked up): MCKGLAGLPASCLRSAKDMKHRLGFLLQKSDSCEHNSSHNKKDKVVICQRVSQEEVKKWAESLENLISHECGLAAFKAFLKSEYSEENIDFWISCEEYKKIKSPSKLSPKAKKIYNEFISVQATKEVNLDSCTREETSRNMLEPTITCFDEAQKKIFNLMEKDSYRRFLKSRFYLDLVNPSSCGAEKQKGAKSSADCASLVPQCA
MrgX1 allo act = human MrgX1 positive allosteric modulation, primary screen; B-score at 10 µM; AID 588675; MrgX1-HEK293, Fluo-4 calcium flux, FDSS; hits give high values; Q96LB2; 310,000 compounds, 0.63% hits;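 active means plate-corrected calcium response at least 3 library SD above typical, normal starting fluorescence, not activating the receptor alone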;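 further: compound read alongside a low EC10 to EC30 dose of BAM8-22 agonist; peak minus trough fluorescence over baseline measured at the second addition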
RGS4 pot = potentiators or activators of RGS4. HEK293 M3R/inducible RGS4, carbachol calcium flux Fluo4; hits give low values. B-score at 10 µM. 310,000 compounds, 0.92% hits;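 active means B-score of the integrated calcium signal more than 4 SD below the library mean, with starting fluorescence not abnormally high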;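 further: negative B-score means reduced calcium response which marks RGS4 activation or potentiation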
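Detection: kinetic calcium fluorescence imaging with Fluo4-AM dye, 2 µM / Material: HEK293 cells with stable M3R and inducible RGS4 / Schedule: recording 10 s baseline at 1 Hz, 100 s post-agonist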
MrgX1 ant reconf = reconfirmed antagonist of human MrgX1 receptor signaling | shares compounds with MrgX1 antag | MrgX1-HEK293, BAM8-22 calcium flux, Fluo-4; hits give low values | remaining BAM8-22 calcium response % of control (hits give low values), % at 10 µM | 2,300 compounds, 19% hits | AID 602420;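 active means remaining agonist calcium response no higher than 100% minus 3 SD of agonist-only control wells, with starting fluorescence near control levels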;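 further: agonist BAM8-22 given at a near maximal EC90 to ECmax level; peak minus minimum fluorescence divided by baseline after agonist addition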
HEK293 Ca flux = MrgX1 antagonist counter-screen hit in parental HEK293 cells; shares compounds with MrgX1 antag; Fluo-4 calcium fluorescence, FDSS; fluorescence ratio F(max-min)/F0 at 10 µM; 4,000 compounds, 2% hits;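 active means duplicate-averaged calcium fluorescence ratio at least three times the standard deviation of buffer wells, a nonspecific response in parental cells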
HEK293 Ca counter = counter-screen for MrgX1 allosteric activators: effect in parental HEK293 cells; shares compounds with MrgX1 antag; parental HEK293 calcium flux, Fluo-4 fluorescence ratio; hits give high values; fluorescence ratio F(max-min)/F0 at 10 µM; 4,000 compounds, 0.4% hits; AID 624114;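 active means calcium fluorescence ratio, averaged over duplicates, at least 3 SD of the buffer-well ratio, meaning a nonspecific response in receptor-free cells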;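 further: untransfected parental HEK293 lacking MrgX1 used as counterscreen for MrgX1 allosteric activators; fluorescence change taken during the second addition on a kinetic imager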
HEK293 Ca cntr2 = activity in parental HEK293 cells lacking MrgX1 receptor | fluorescence ratio F(max-min)/F0 at 10 µM | Fluo-4 calcium fluorescence (FDSS); hits give high values | shares compounds with MrgX1 antag | 4,000 compounds, 8.7% hits | AID 624115;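 active means calcium fluorescence ratio at least three times the spread of buffer wells, meaning a non-specific response in parental cells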
Starred values were filed as active, the others as inactive.

COc1cc(OC)c(C(=O)NC23CC4CC(CC(C4)C2)C3)cc1OC was read as MrgX1 antag inactive, MrgX1 agonist inactive, RGS4 inh inactive, MrgX1 allo act inactive and RGS4 pot inactive.
Screening N#CC1=C(N)Oc2n[nH]c(-c3ccccc3)c2C12C(=O)Nc1ccccc12 (stereo unspecified) returned MrgX1 antag inactive, MrgX1 agonist inactive, RGS4 inh inactive, MrgX1 allo act inactive and RGS4 pot inactive.
CCCCCCCCCCOC(=O)Cn1c(COc2ccccc2)[n+](C)c2ccccc21 was read as MrgX1 antag -9.99*, MrgX1 agonist inactive, RGS4 inh inactive, MrgX1 allo act inactive, RGS4 pot -9.26*, MrgX1 ant reconf inactive, HEK293 Ca flux inactive, HEK293 Ca counter inactive and HEK293 Ca cntr2 inactive.
Screening S=C(Nc1ccc(Cl)cc1)Nc1cccc2cnccc12 returned MrgX1 antag -5.17*, MrgX1 agonist inactive, RGS4 inh inactive, MrgX1 allo act inactive, RGS4 pot inactive, MrgX1 ant reconf inactive, HEK293 Ca flux inactive, HEK293 Ca counter inactive and HEK293 Ca cntr2 inactive.
`Cc1ccc(CNC(=O)CN(C)S(=O)(=O)c2ccc(F)cc2)cc1` gave MrgX1 antag inactive, MrgX1 agonist inactive, RGS4 inh inactive, MrgX1 allo act inactive and RGS4 pot inactive.
`Cn1ccnc1C(OC(=O)c1ccccc1)C(F)(F)F` (stereo unspecified) gave MrgX1 antag inactive, MrgX1 agonist inactive, RGS4 inh inactive, MrgX1 allo act inactive and RGS4 pot inactive.
For CC1=NN(c2ccc(C)cc2C)C(=O)C1C(c1ccccc1)C1C(=O)N(c2ccc(C)cc2C)N=C1C (stereo unspecified) the results were MrgX1 antag inactive, MrgX1 agonist inactive, RGS4 inh inactive, MrgX1 allo act inactive and RGS4 pot inactive.
`COc1ccc(C(CNC(=O)c2ccc(-c3cccc(C(F)(F)F)c3)o2)N2CCOCC2)cc1` (stereo unspecified) gave MrgX1 antag inactive, MrgX1 agonist inactive, RGS4 inh inactive, MrgX1 allo act inactive and RGS4 pot inactive.
`Cc1cccn2c(CNCCCOc3cccnc3)c(C(=O)N3CCOCC3)nc12` gave MrgX1 antag inactive, MrgX1 agonist inactive, RGS4 inh inactive, MrgX1 allo act inactive and RGS4 pot inactive.
O=C(NCCCN1CCOCC1)c1cccs1 was read as MrgX1 antag -8.79*, MrgX1 agonist inactive, MrgX1 allo act inactive, MrgX1 ant reconf 79.2%*, HEK293 Ca flux inactive, HEK293 Ca counter inactive and HEK293 Ca cntr2 inactive.
Screening CCOC(=O)c1cnn(-c2ccccc2)c1N returned MrgX1 antag -4.72*, MrgX1 agonist inactive, RGS4 inh inactive, MrgX1 allo act inactive, RGS4 pot inactive, MrgX1 ant reconf inactive, HEK293 Ca flux inactive, HEK293 Ca counter inactive and HEK293 Ca cntr2 inactive.
Clc1ccccc1Cn1nnc2c(NCC3CC3)ncnc21 was read as MrgX1 antag -7.53*, MrgX1 agonist inactive, RGS4 inh inactive, MrgX1 allo act inactive, RGS4 pot inactive, MrgX1 ant reconf inactive, HEK293 Ca flux inactive, HEK293 Ca counter inactive and HEK293 Ca cntr2 inactive.
Screening O=C(NCC1CCCN1S(=O)(=O)c1ccccc1)C(=O)NC1CC1 (stereo unspecified) returned MrgX1 antag -4.58*, MrgX1 agonist inactive, RGS4 inh inactive, MrgX1 allo act inactive, RGS4 pot inactive, MrgX1 ant reconf inactive, HEK293 Ca flux inactive, HEK293 Ca counter inactive and HEK293 Ca cntr2 inactive.
Screening Cc1ccc(/C=C/S(=O)(=O)NCC(=O)OCC(=O)NCc2ccccc2)cc1 returned MrgX1 antag inactive, MrgX1 agonist inactive, RGS4 inh inactive, MrgX1 allo act inactive and RGS4 pot inactive.
O=C(NC1CCCCC1)C1CC(=O)N(c2ccccc2)C1 (stereo unspecified) was read as MrgX1 antag inactive, MrgX1 agonist inactive, RGS4 inh inactive, MrgX1 allo act inactive and RGS4 pot inactive.
Screening CCN(C(=O)c1c(-c2ccccc2)noc1C)c1ccccc1 returned MrgX1 antag -4.59*, MrgX1 agonist inactive, RGS4 inh inactive, MrgX1 allo act inactive, RGS4 pot inactive, MrgX1 ant reconf inactive, HEK293 Ca flux inactive, HEK293 Ca counter inactive and HEK293 Ca cntr2 inactive.
`O=S(=O)(Nc1c(O)ccc2ccccc12)c1cccc2ccccc12` gave MrgX1 antag inactive, MrgX1 agonist inactive, RGS4 inh inactive, MrgX1 allo act inactive and RGS4 pot inactive.
Screening COCCCNC(=O)c1cccc(NC(=O)c2ccccc2)c1 returned MrgX1 antag -5.57*, MrgX1 agonist inactive, RGS4 inh inactive, MrgX1 allo act inactive, RGS4 pot inactive, MrgX1 ant reconf 82.9%*, HEK293 Ca flux inactive, HEK293 Ca counter inactive and HEK293 Ca cntr2 inactive.
For CC1(C)CC(=O)C2=C(C1)N(c1ccc(F)cc1)C(=O)CC2c1ccsc1 (stereo unspecified) the results were MrgX1 antag -5.06*, MrgX1 agonist inactive, RGS4 inh inactive, MrgX1 allo act inactive, RGS4 pot inactive, MrgX1 ant reconf inactive, HEK293 Ca flux inactive, HEK293 Ca counter inactive and HEK293 Ca cntr2 inactive.
CSc1ncccc1C(=O)OCC(=O)N(CC(C)C)c1c(N)n(Cc2ccccc2)c(=O)[nH]c1=O was read as MrgX1 antag inactive, MrgX1 agonist inactive, RGS4 inh inactive, MrgX1 allo act inactive and RGS4 pot inactive.
For COc1ccc(CCC(=O)N2CCCC(Nc3ccc(C)c(C)c3)C2)cc1OC (stereo unspecified) the results were MrgX1 antag inactive, MrgX1 agonist inactive, RGS4 inh inactive, MrgX1 allo act inactive and RGS4 pot inactive.
`CC1(C)CC(NCc2ccncc2)CC(C)(C)N1` gave MrgX1 antag -9.66*, MrgX1 agonist inactive, RGS4 inh inactive, MrgX1 allo act inactive, RGS4 pot inactive, MrgX1 ant reconf 85.6%*, HEK293 Ca flux inactive, HEK293 Ca counter inactive and HEK293 Ca cntr2 inactive.
